Assay results reported in ChEMBL document CHEMBL1629420, “Structure-cytotoxicity relationship in a series of N-phosphorus substituted E,E-3,5-bis(3-pyridinylmethylene)- and E,E-3,5-bis(4-pyridinylmethylene)piperid-4-ones” (Eur J Med Chem, 2010).

Assays:
Format in all cases: functional, cell-based
[1] = Cytotoxicity against human KB3-1 cells after 72 hrs by MTT assay; conditions: KB 3-1, 72 h
Outline: (§1)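 Cells grown in RPMI-1640 with 10% FBS, 2 mM L-glutamine and gentamicin; seeded at 1 × 10⁴ cells/well and left to attach overnight at 37 °C, 5% CO₂. Compounds were dissolved in DMSO, diluted into FBS-free medium and tested at 5 × 10⁻⁵, 10⁻⁵, 10⁻⁶ and 10⁻⁷ M for 72 h. MTT was added for 3 h, formazan dissolved in DMSO and read at 590 nm. Triplicates; IC50 derived graphically from % viability loss versus untreated controls.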

A549 = experiment: Cytotoxicity against human A549 cells after 72 hrs by MTT assay; conditions: A549, 72 h
Outline: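 Compounds were dissolved in DMSO, diluted into FBS-free medium and tested at 5 × 10⁻⁵, 10⁻⁵, 10⁻⁶ and 10⁻⁷ M for 72 h. MTT was added for 3 h, formazan dissolved in DMSO and read at 590 nm. Triplicates; IC50 derived graphically from % viability loss versus untreated controls.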

[2] = Cytotoxicity against human multi drug resistant subclone KB 8.5 cells after 72 hrs by MTT assay; outline: as §1
[3] = Cytotoxicity against human Caov3 cells after 72 hrs by MTT assay; conditions: Caov-3, 72 h; outline: as §1

Structure (SMILES) | IC50 [1] [µM] | IC50 (A549) [µM] | IC50 [2] [µM] | IC50 [3] [µM]
O=C1/C(=C/c2cccnc2)CNC/C1=C\c1cccnc1 | 24.4 | 11.1 | 30 | 9.2
O=C1/C(=C/c2ccncc2)CNC/C1=C\c1ccncc1 | 5 | 10.3 | 8.5 | 6
CN1C/C(=C\c2ccncc2)C(=O)/C(=C/c2ccncc2)C1 | 3 | 4.2 | 7.4 | 5.1
CCOP(=O)(OCC)N1C/C(=C\c2cccnc2)C(=O)/C(=C/c2cccnc2)C1 | 5 | 10.4 | 5.3 | 8.1
COc1cccc2c1C(=O)c1c(O)c3c(c(O)c1C2=O)C[C@@](O)(C(=O)CO)C[C@@H]3O[C@H]1C[C@H](N)[C@H](O)[C@H](C)O1 [DOXORUBICIN] |  |  | 3.3 | 
CCOP(=O)(CCCCN1C/C(=C\c2cccnc2)C(=O)/C(=C/c2cccnc2)C1)OCC | 6.1 | 15.4 | 9.5 | 6.2
N[C@@H](Cc1ccc(N(CCCl)CCCl)cc1)C(=O)O |  |  |  | 50
CN1C/C(=C\c2cccnc2)C(=O)/C(=C/c2cccnc2)C1 | 20.2 | > 20 | 40.4 | > 20
CCOP(=O)(OCC)N1C/C(=C\c2ccncc2)C(=O)/C(=C/c2ccncc2)C1 | 2.1 | 8.2 | 5.1 | 4.3
CCOP(=O)(CCN1C/C(=C\c2cccnc2)C(=O)/C(=C/c2cccnc2)C1)OCC | > 40 | > 40 | > 40 | > 40
